Activity calls are given as the source filed them. The calls are words filed in the database; no cut-off is given here.
Experiments:
Type in all cases: functional
SF-268 = test: Growth inhibition of human SF268 cells at 10 uM after 48 hrs by SRB assay; details: SF-268, 48 h, read-out: GI
In short: (§1)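 Cells grown in RPMI 1640 with 5% FBS and 2 mM L-glutamine, plated at 5000–40,000 cells/well by doubling time and preincubated 24 h (37 °C, 5% CO2); a time-zero plate is TCA-fixed. Single dose added, then 48 h incubation. Fixed with cold TCA, stained with 0.4% SRB, dye solubilized in 10 mM Tris base, absorbance at 515 nm; percent growth vs time-zero and untreated control.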

DU-145 = test: Growth inhibition of human DU145 cells at 10 uM after 48 hrs by SRB assay; details: DU-145, 48 h, read-out: GI; in short: as §1
[1] = Cytotoxicity against human CNS cancer cells after 48 hrs by SRB assay; details: Cancer cell lines
In short: (§2)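 Five-concentration screen (10-fold or ½-log serial dilutions) on the 60-line panel. Cells grown in RPMI 1640 with 5% FBS and 2 mM L-glutamine, plated at 5000–40,000/well by doubling time, preincubated 24 h at 37 °C, 5% CO2, then exposed 48 h. Time-zero plates TCA-fixed. SRB stain, Tris-solubilized, A515. GI50, TGI and LC50 derived from Tz, C and Ti.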

NCI-H460 = test: Growth inhibition of human NCI-H460 cells at 10 uM after 48 hrs by SRB assay; details: NCI-H460, 48 h, read-out: GI; in short: as §1
[2] = Cytotoxicity against human ovarian cancer cells after 48 hrs by SRB assay; details: Cancer cell lines; in short: as §2
[3] = Cytotoxicity against human prostate cancer cells after 48 hrs by SRB assay; details: Cancer cell lines; in short: as §2
MDA-MB-468 = test: Growth inhibition of human MDA-MB-468 cells at 10 uM after 48 hrs by SRB assay; in short: as §1
PC-3 = test: Growth inhibition of human PC3 cells at 10 uM after 48 hrs by SRB assay; details: PC-3, 48 h, read-out: GI; in short: as §1
[4] = Cytotoxicity against human melanoma cells after 48 hrs by SRB assay; details: Melanoma cell; in short: as §2
[5] = Cytotoxicity against human leukemia cells after 48 hrs by SRB assay; details: Leukemia cell; in short: as §2
[6] = Cytotoxicity against human renal cancer cells after 48 hrs by SRB assay; details: Cancer cell lines; in short: as §2
MDA-MB-435 = test: Growth inhibition of human MDA-MB-435 cells at 10 uM after 48 hrs by SRB assay; details: MDA-MB-435, 48 h, read-out: GI; in short: as §1
T47D = test: Growth inhibition of human T47D cells at 10 uM after 48 hrs by SRB assay; details: read-out: GI
In short: (§3)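 NCI 60-cell-line screen with a single 10 µM dose. Cells are grown in RPMI 1640 with 5% FBS and 2 mM L-glutamine, plated at 5000–40,000 cells/well according to doubling time, and preincubated 24 h at 37 °C, 5% CO2; time-zero plates are TCA-fixed at that point. Drug exposure is 48 h. Adherent cells are fixed with cold TCA, stained with 0.4% SRB in 1% acetic acid and read at 515 nm. Percent growth is calculated relative to time-zero and untreated controls and reported as GI%.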

[7] = Cytotoxicity against human colon cancer cells after 48 hrs by SRB assay; details: Cancer cell lines; in short: as §2
SNB-19 = test: Growth inhibition of human SNB19 cells at 10 uM after 48 hrs by SRB assay; details: SNB-19, 48 h, read-out: GI; in short: as §3
SK-MEL-28 = test: Growth inhibition of human SK-MEL-28 cells at 10 uM after 48 hrs by SRB assay; details: SK-MEL-28, 48 h, read-out: GI; in short: as §1
BT-549 = test: Growth inhibition of human BT549 cells at 10 uM after 48 hrs by SRB assay; details: BT-549, 48 h, read-out: GI; in short: as §1
UO-31 = test: Growth inhibition of human UO31 cells at 10 uM after 48 hrs by SRB assay; details: UO-31, 48 h, read-out: GI; in short: as §3
MCF7 = test: Growth inhibition of human MCF7 cells at 10 uM after 48 hrs by SRB assay; details: MCF7, 48 h, read-out: GI; in short: as §1
RXF 393 = test: Growth inhibition of human RXF393 cells at 10 uM after 48 hrs by SRB assay; details: RXF 393, 48 h, read-out: GI; in short: as §1
A498 = test: Growth inhibition of human A498 cells at 10 uM after 48 hrs by SRB assay; details: A498, 48 h, read-out: GI; in short: as §1
[8] = Cytotoxicity against human non-small cell lung cancer cells after 48 hrs by SRB assay; details: Cancer cell lines; in short: as §2
RPMI-8226 = test: Growth inhibition of human RPMI8226 cells at 10 uM after 48 hrs by SRB assay; details: RPMI-8226, 48 h, read-out: GI; in short: as §1
UACC-62 = test: Growth inhibition of human UACC62 cells at 10 uM after 48 hrs by SRB assay; details: UACC-62, 48 h, read-out: GI; in short: as §3
[9] = Growth inhibition of human NCI-ADR-RES cells at 10 uM after 48 hrs by SRB assay; details: read-out: GI; in short: as §1
HCT-15 = test: Growth inhibition of human HCT15 cells at 10 uM after 48 hrs by SRB assay; details: HCT-15, 48 h, read-out: GI; in short: as §1
NCI-H322M = test: Growth inhibition of human NCI-H322M cells at 10 uM after 48 hrs by SRB assay; details: read-out: GI; in short: as §1
OVCAR-4 = test: Growth inhibition of human OVCAR4 cells at 10 uM after 48 hrs by SRB assay; details: OVCAR-4, 48 h, read-out: GI; in short: as §1
TK-10 = test: Growth inhibition of human TK10 cells at 10 uM after 48 hrs by SRB assay; details: TK-10, 48 h, read-out: GI; in short: as §3
[10] = Cytotoxicity against human breast cancer cells after 48 hrs by SRB assay; details: Cancer cell lines; in short: as §2
HL-60(TB) = test: Growth inhibition of human HL-60(TB) cells at 10 uM after 48 hrs by SRB assay; details: HL-60, 48 h, read-out: GI
In short: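 Single-concentration pass across the 60-line panel in RPMI 1640 with 5% FBS. Cells preincubated 24 h, then exposed 48 h at 37 °C, 5% CO2. Read by SRB staining with absorbance at 515 nm. Percent growth is taken relative to time-zero and untreated controls and reported as percent growth inhibition (GI %).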

HCT-116 = test: Growth inhibition of human HCT116 cells at 10 uM after 48 hrs by SRB assay; details: HCT-116, 48 h, read-out: GI; in short: as §1
[11] = Growth inhibition of human EKVX cells at 10 uM after 48 hrs by SRB assay; details: read-out: GI; in short: as §1
[12] = read-out: LC50 (the source's name)

`Nc1ccc(Sc2ccc3c4c2cccc4c(=O)n2c4ccccc4nc32)cc1` showed an inhibition of growth at 10 µM (SF-268) of 40.6%, an inhibition of growth at 10 µM (DU-145) of 60.7% and a GI50 [1] of 4.09 µM. For the same compound, the TGI [1] was 45.4 µM, the CC50 [1, 12] was 94 µM and the inhibition of growth at 10 µM (NCI-H460) was 90.5%. It also gave a GI50 [2] of 6.97 µM, a TGI [2] of 37.4 µM and a CC50 [2, 12] of 97.9 µM. The GI50 [3] was 3.23 µM, the TGI [3] was 17.9 µM and the inhibition of growth at 10 µM (MDA-MB-468; MDA-MB-468, 48 h, read-out: GI) was 56.5%. The inhibition of growth at 10 µM (PC-3) was 49.6%, the GI50 [4] was 6.93 µM and the LC50 [4] was 83.9 µM. For the same compound, the TGI [4] was 35.1 µM, the GI50 [5] was 2.9 µM and the TGI [5] was 44.5 µM. For the same compound, the CC50 [5, 12] was > 100 µM, the GI50 [6] was 3.3 µM and the TGI [6] was 15.4 µM. The CC50 [6, 12] was 88.9 µM, the inhibition of growth at 10 µM (MDA-MB-435) was < 20% and the inhibition of growth at 10 µM (T47D) was 60.4%. The GI50 [7] was 6.58 µM, the TGI [7] was 60.8 µM and the CC50 [7, 12] was 98.8 µM. For the same compound, the inhibition of growth at 10 µM (SNB-19) was 53.7%, the inhibition of growth at 10 µM (SK-MEL-28) was 26.3% and the inhibition of growth at 10 µM (BT-549) was 40.9%. The inhibition of growth at 10 µM (UO-31) was 90.7%, the inhibition of growth at 10 µM (MCF7) was 76.4% and the inhibition of growth at 10 µM (RXF 393) was 27.4%. It also gave an inhibition of growth at 10 µM (A498) of 41.2%, a GI50 [8] of 3.94 µM and a TGI [8] of 32.5 µM. It also gave an inhibition of growth at 10 µM (RPMI-8226) of 50%, an inhibition of growth at 10 µM (UACC-62) of 68.1% and an inhibition of growth at 10 µM [9] of 43.4%. It also gave an inhibition of growth at 10 µM (HCT-15) of 59.5%, an inhibition of growth at 10 µM (NCI-H322M) of 38.2% and an inhibition of growth at 10 µM (OVCAR-4) of 26%. It also gave an inhibition of growth at 10 µM (TK-10) of 21.4%, a GI50 [10] of 5.2 µM and a TGI [10] of 46 µM. The CC50 [10, 12] was > 100 µM, the inhibition of growth at 10 µM (HL-60(TB)) was 81.8% and the inhibition of growth at 10 µM (HCT-116) was 53.2%.

For `O=c1c2cccc3c(N4CCOCC4)ccc(c32)c2nc3ccccc3n12`, the inhibition of growth at 10 µM (SF-268) was < 20%, the inhibition of growth at 10 µM (DU-145) was < 20% and the inhibition of growth at 10 µM [11] was 61.7%. The inhibition of growth at 10 µM (NCI-H460) was < 20%, the “growth inhibition (GI)” value (MDA-MB-468) was “Active” and the inhibition of growth at 10 µM (PC-3) was < 20%. For the same compound, the inhibition of growth at 10 µM (MDA-MB-435) was < 20%, the inhibition of growth at 10 µM (T47D) was 61.9% and the inhibition of growth at 10 µM (SNB-19) was < 20%. The inhibition of growth at 10 µM (SK-MEL-28) was < 20%, the inhibition of growth at 10 µM (BT-549) was < 20% and the inhibition of growth at 10 µM (UO-31) was 34.1%. The inhibition of growth at 10 µM (MCF7) was 76%, the inhibition of growth at 10 µM (RXF 393) was < 20% and the inhibition of growth at 10 µM (A498) was < 20%. For the same compound, the inhibition of growth at 10 µM (RPMI-8226) was < 20%, the inhibition of growth at 10 µM (UACC-62) was 37.9% and the inhibition of growth at 10 µM [9] was < 20%. For the same compound, the inhibition of growth at 10 µM (HCT-15) was < 20%, the inhibition of growth at 10 µM (NCI-H322M) was < 20% and the inhibition of growth at 10 µM (OVCAR-4) was 30.1%. For the same compound, the inhibition of growth at 10 µM (TK-10) was 28.2%, the inhibition of growth at 10 µM (HL-60(TB)) was < 20% and the inhibition of growth at 10 µM (HCT-116) was < 20%.

Reference: ChEMBL document CHEMBL2424551, “Synthesis, in vitro evaluation and molecular modelling of naphthalimide analogue as anticancer agents” (2013)
